Results as given in PubChem BioAssay AID1229 (Sanford-Burnham Center for Chemical Genomics, 2008).
Out of some 190,000 compounds screened, about 10 (0.005%) were called active. This excerpt belongs to a sample that is enriched for actives. A number with no mark means an inactive call.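 The calls were made as follows: active = diaphorase activity raised at least twofold by the compound at 20 µM; inactive = activation factor below 2.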

Experiment: compounds boosting diaphorase resazurin reduction – biochemical, uHTS, resorufin fluorescence, counter-screen for diaphorase-coupled primary assays, primary screen (AID 1229)
Conditions: Diaphorase/resazurin coupled assay, 16 min, at 20 µM, hits give high values, 1 = vehicle wells, 0 = NADH-free wells
In short: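 Material: purified diaphorase enzyme from Clostridium kluyveri; Also added: 0.114 mM NADH and 0.1 mM resazurin, final amounts; Doses: single compound dose of 20 µM, 1% DMSO final; Times: 16 min enzyme reaction, ambient temperature; Detection: resorufin fluorescence, excitation 544 nm, emission 590 nm; Measure: increased resorufin signal from activators or reducing compounds.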

Row | Compound | activation factor
1 | COc1cccc(-n2nc(C(=O)N3CCN(Cc4ccccc4)CC3)c3ccccc3c2=O)c1 | 0.8
2 | CCOC(=O)C(NC(=O)CC(C)C)(Nc1sc2c(c1C(N)=O)CCCC2)C(F)(F)F (stereo not drawn) | 0.9
3 | CNc1[nH]ncc1[N+](=O)[O-] | 1
4 | CN(C)c1ccc(C2Nc3ccccc3C(=O)N2NS(=O)(=O)c2ccccc2)cc1 (stereo not drawn) | 0.9
5 | Cc1cccc(NC(=O)Nc2ccc3c(c2)OCO3)n1 | 0.8
6 | O=C(NC(=S)Nc1ccc2oc(=O)ccc2c1)c1ccc(-c2cccc(Cl)c2Cl)o1 | 1.1
7 | Cc1ccc(NC(=O)NNC(=O)c2sccc2-n2cccc2)cc1 | 1
8 | COC(=O)/C(C#N)=C/c1occc1C | 0.9
9 | CCC(C)N(C(=O)COC(=O)C1C(C(=O)OC)=C(C)NC(C)=C1C(=O)OC)C1CCS(=O)(=O)C1 (stereo not drawn) | 0.9
10 | O=C(NCc1ccccc1)C1=C[C@@H](c2ccc(C(F)(F)F)cc2)C[C@@H](OCc2ccc(CO)cc2)O1 | 0.6
11 | CC(C)(C)NC(=O)C(=O)NCc1ccncc1 | 0.9
12 | Cc1ccc(NN=Nc2nc3c([nH]2)c(=O)n(C)c(=O)n3C)cc1 | 0.6
13 | CCOC(=O)C(CC)/C(C)=N\NC(=O)c1cccc(C)c1 (stereo not drawn) | 0.9
14 | CCn1cc(-c2cc(C(=O)O)on2)c(C)n1 | 0.9
15 | Cc1cc(C(=O)NNC(=S)NC(C)c2ccccc2)cs1 (stereo not drawn) | 1
16 | O=C1NCC(=O)N(Cc2ccccc2)/C1=C/c1ccccc1 | 1
17 | Cc1ccc(S(=O)(=O)Cc2cc(-c3ccc(Cl)cc3)no2)cc1 | 0.8
18 | C=C(C)c1cccc(C(C)(C)NC(=O)NC2CCCC2)c1 | 0.9
19 | COc1ccc(CCNC(=O)CSc2nc3[nH]ncc3c(=O)n2-c2cccc(C(F)(F)F)c2)cc1OC | 0.9

Row | Compound | activation factor
20 | Cc1ccc2c(c1)C(c1ccccc1)N(C(=O)c1ccc(S(=O)(=O)N3CCOCC3)cc1)CC(=O)N2 (stereo not drawn) | 1
21 | CCCN(CC(=O)Nc1ccc(OC)c(OC)c1)CC(=O)Nc1ccc(F)c(F)c1F | 0.9
22 | CCOc1ccc(NS(=O)(=O)c2cc(C)c(C)cc2C)cc1 | 0.8
23 | CCOc1ccc(C(C)=O)cc1COC(=O)c1cnc(Cl)c(Cl)c1 | 0.8
24 | N/C(=N\OC(=O)CCc1ccccc1)c1cccnc1 | 1
25 | CC(C)=CCCC1(C)C=Cc2c(ccc3c2[nH]c2cc(O)c(C)cc23)O1 (stereo not drawn) | 0.8
26 | CC(C)CNC(=O)/C=C/C(=O)O | 1
27 | Cc1cccc(C)c1NC(=O)CNC(=O)Cc1ccc(Br)cc1 | 0.9
28 | C/C=C/c1ccc(OCCCCN2CCC(C)CC2)c(OC)c1 | 1
29 | CCOc1ccc(/C=C(/NC(=O)c2ccccc2)C(=O)NCCC(=O)O)cc1 | 0.9
30 | CCn1c(COc2c(C)cccc2C)nnc1SCc1nc2ccccc2c(=O)[nH]1 | 0.7
31 | O=C(NCCCn1ccnc1)c1cc(-c2ccccc2)on1 | 1
32 | CC(C)(C)CC(C)(C)NCC(O)COCCOc1ccc(Br)cc1 (stereo not drawn) | 0.9
33 | COc1ccc(O)c(C(=O)c2cnc3c(c2)c(-c2ccc(F)cc2)c(C#N)c(=O)n3C)c1 | 0.9
34 | Cc1ccc(C(=O)OC(C)CN2CCOCC2)cc1 (stereo not drawn) | 1
35 | CCSc1nc(C)c(CCOc2cccc(C)c2)c(=O)[nH]1 | 1
36 | CCCCC(=O)Nc1ccc(C(=O)Nc2cc(C(F)(F)F)ccc2Cl)cc1 | 1
37 | Cc1ccnc(NC(=O)CCC(=O)N(CC(=O)NCCc2ccccc2)Cc2cccs2)c1 | 1
38 | CCN(CC)CCOCCOc1ccc(Cl)c2ccccc12 | 0.8
